Measured values taken from ChEMBL document CHEMBL1124459, “Activity of aromatic substituted phenylpiperazines lacking affinity for dopamine binding sites in a preclinical test of antipsychotic efficacy” (J Med Chem, 1989).

Tests used:
[1] = target: T1, Serotonin 1 (5-HT1) receptor (Rattus norvegicus, UniProt P28564+P30940+P19327+P28565); assay: Inhibition of [3H]5-HT radioligand binding against 5-hydroxytryptamine 1 receptor; type: protein assay
[2] = target: T2, 5-hydroxytryptamine receptor 1A (Rattus norvegicus, UniProt P19327)
T2 sequence (P19327 whole entry): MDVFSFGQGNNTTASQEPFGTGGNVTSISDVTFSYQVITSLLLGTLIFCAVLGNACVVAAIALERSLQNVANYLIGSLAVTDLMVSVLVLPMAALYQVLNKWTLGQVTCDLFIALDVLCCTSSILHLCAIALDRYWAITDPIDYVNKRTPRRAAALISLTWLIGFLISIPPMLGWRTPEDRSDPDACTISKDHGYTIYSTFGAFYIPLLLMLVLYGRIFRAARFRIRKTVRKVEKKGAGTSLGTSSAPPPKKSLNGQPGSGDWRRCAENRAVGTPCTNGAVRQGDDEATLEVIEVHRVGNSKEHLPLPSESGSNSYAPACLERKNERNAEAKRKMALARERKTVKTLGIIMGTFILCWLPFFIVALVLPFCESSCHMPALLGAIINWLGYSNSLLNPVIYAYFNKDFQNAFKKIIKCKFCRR

[3] = target: T3, Serotonin 2 (5-HT2) receptor (Rattus norvegicus, UniProt P30994+P08909+P14842); assay: Binding affinity at rat 5-hydroxytryptamine 2 receptor by [3H]ketanserin displacement.; type: protein assay
[4] = target: T4, Adrenergic receptor alpha-1 (Rattus norvegicus, UniProt P15823+P23944+P43140); assay: Binding affinity against rat Alpha-1 adrenergic receptor.; type: protein assay
T4 sequence (P15823 whole entry): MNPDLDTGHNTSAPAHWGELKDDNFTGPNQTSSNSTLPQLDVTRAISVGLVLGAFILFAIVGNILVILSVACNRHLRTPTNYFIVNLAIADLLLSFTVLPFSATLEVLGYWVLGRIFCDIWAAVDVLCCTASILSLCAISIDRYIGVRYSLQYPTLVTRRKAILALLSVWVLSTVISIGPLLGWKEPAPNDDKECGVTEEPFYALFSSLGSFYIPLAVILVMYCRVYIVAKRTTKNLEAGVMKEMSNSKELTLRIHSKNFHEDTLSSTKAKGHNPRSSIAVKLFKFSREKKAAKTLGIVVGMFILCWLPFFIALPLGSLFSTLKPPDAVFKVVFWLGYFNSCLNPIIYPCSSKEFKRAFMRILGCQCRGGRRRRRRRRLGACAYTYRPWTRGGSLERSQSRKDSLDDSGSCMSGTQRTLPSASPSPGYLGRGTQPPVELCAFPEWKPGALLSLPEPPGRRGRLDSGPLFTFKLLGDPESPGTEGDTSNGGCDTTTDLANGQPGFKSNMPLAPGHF
T4 sequence (P23944 whole entry): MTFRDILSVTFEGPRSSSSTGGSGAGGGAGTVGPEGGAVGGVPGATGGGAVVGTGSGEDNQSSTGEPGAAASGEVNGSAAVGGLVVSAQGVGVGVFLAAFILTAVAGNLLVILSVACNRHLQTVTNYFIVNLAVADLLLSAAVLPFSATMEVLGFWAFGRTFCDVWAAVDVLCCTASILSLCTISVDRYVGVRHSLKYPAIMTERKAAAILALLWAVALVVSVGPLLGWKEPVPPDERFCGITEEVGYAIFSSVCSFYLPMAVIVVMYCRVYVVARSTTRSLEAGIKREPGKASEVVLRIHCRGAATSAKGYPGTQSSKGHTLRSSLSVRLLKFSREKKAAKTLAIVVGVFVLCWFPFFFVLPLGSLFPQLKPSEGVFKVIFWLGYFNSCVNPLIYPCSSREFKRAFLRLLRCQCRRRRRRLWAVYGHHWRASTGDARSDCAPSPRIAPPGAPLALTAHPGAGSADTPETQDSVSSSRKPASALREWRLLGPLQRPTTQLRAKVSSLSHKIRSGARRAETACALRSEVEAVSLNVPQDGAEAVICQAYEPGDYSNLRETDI
T4 sequence (P43140 whole entry): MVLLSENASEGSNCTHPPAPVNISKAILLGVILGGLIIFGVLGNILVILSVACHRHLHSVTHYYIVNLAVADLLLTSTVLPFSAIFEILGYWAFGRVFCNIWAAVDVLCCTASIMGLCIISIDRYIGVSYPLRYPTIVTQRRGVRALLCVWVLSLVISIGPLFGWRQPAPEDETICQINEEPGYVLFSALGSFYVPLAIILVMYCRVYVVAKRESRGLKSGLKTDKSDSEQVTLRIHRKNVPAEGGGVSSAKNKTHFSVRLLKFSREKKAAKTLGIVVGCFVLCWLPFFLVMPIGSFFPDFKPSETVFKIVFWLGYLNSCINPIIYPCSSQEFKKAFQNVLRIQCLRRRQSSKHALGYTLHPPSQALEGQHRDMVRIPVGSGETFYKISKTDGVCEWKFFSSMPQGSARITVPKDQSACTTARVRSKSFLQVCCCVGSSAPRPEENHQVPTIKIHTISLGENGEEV

D(1A) dopamine receptor [5] = target: T5, D(1A) dopamine receptor (Rattus norvegicus, UniProt P18901); assay: Binding affinity at rat Dopamine receptor D1 by [3H]SCH-23390 displacement.
In short: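 Rat striatal tissue suspended in 20 mM NaHepes without sucrose, at 250 volumes of the tissue weight. Labelled with [3H]SCH-23390 added as a 3 nM solution. Nonspecific binding set with unlabelled SCH-23390 added as a 30 μM solution. Incubated 20 min. Run in duplicate, with one to five concentration–response curves per compound.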

D(2) dopamine receptor [6] = target: T6, D(2) dopamine receptor (Rattus norvegicus, UniProt P61169); assay: Binding affinity against rat Dopamine receptor D2.
Rattus norvegicus [7] = assay: (§1) Effective dose in blocking conditioned avoidance responding (CAR) in the rat when administered intraperitoneally; type: functional; conditions: ip
In short: (§2)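 Rats trained on a discrete-trial single-lever conditioned avoidance task, dosed ip and tested at the time of peak effect. Each dose was given to 6–12 rats. CAR reduction and loss of escape responding were recorded.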

Rattus norvegicus [8] = species: Rattus norvegicus; assay: (§3) The percent loss of escape responding was determined for the estimated effective dose 50 values for CAR block; type: functional
[9] = target: 5-hydroxytryptamine receptor 1B (Rattus norvegicus, UniProt P28564); assay: Binding affinity at rat 5-hydroxytryptamine 1B receptor by [3H]5-HT displacement.
[10] = target: T1, Serotonin 1 (5-HT1) receptor; assay: Binding affinity determined in radioreceptor binding assay by using [3H]5-HT radioligand against 5-hydroxytryptamine 1 receptor; type: protein assay
D(1A) dopamine receptor [11] = target: T5, D(1A) dopamine receptor; assay: Activity in radioreceptor binding assay by using […] against Dopamine receptor D1
Rattus norvegicus [12] = species: Rattus norvegicus; assay: as §3; type: functional; in short: as §2; remark: listed apart in the source
[13] = target: T3, Serotonin 2 (5-HT2) receptor; assay: Binding affinity determined in radioreceptor binding assay by using [3H]ketanserin radioligand against 5-hydroxytryptamine 2 receptor; type: protein assay
D(2) dopamine receptor [14] = target: T6, D(2) dopamine receptor; assay: Binding affinity determined in radioreceptor binding assay against dopamine receptor D2
Rattus norvegicus [15] = assay: as §1; conditions: ip
D(1A) dopamine receptor [16] = target: T5, D(1A) dopamine receptor

T5 sequence (P18901 whole entry): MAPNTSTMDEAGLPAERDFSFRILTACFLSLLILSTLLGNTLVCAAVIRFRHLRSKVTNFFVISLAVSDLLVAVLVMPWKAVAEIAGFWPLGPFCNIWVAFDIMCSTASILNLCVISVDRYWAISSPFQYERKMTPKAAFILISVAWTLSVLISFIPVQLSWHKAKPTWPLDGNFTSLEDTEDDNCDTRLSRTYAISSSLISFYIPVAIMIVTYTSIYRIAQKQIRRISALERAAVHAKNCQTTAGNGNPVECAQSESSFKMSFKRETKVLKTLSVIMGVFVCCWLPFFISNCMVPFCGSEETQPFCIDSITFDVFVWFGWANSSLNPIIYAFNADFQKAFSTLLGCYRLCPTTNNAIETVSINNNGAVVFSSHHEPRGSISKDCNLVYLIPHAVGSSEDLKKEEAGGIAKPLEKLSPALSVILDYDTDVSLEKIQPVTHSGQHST
5-hydroxytryptamine receptor 1B, sequence (P28564 whole entry): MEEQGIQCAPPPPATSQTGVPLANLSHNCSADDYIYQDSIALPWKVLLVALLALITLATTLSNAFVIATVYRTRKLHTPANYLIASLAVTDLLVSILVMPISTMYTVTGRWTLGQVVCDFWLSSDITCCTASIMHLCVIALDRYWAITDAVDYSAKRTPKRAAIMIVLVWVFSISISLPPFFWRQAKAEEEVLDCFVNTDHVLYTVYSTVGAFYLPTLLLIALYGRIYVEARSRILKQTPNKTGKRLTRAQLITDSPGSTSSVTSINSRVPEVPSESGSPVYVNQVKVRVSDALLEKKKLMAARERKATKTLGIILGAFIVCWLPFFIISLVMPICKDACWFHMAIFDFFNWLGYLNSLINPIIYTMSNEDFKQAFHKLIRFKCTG
T6 sequence (P61169 whole entry): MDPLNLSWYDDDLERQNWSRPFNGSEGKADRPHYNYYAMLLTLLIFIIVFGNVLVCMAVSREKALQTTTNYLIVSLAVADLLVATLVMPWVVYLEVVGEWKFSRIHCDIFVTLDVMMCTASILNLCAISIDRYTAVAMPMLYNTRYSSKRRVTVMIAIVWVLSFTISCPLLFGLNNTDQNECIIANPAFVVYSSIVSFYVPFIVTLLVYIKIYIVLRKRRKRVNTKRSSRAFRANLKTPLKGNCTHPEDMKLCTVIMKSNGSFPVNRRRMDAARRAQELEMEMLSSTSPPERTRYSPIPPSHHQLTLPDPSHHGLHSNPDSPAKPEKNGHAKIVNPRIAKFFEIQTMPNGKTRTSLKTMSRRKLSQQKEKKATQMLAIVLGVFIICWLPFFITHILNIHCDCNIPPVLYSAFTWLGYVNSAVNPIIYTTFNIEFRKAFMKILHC

Structure (SMILES)	Ki [1] [µM]	Ki [2] [µM]	Ki [3] [µM]	Ki [4] [µM]	Ki (D(1A) dopamine receptor [5]) [µM]	Ki (D(2) dopamine receptor [6]) [µM]	ED50 (Rattus norvegicus [7]) [mg/kg]	Loss (Rattus norvegicus [8]) [%]	Ki [9] [µM]	also measured
O=[N+]([O-])c1cccc(N2CCNCC2)c1	0.25	~0.322	0.419	> 1	> 1	> 1	5.6	4.3	0.0336	
Fc1cccc(N2CCNCC2)c1	0.0865	0.114	> 1	0.67	> 1	> 1	3.2		0.0308	
CCOc1ccccc1N1CCNCC1	0.0426	0.0091	0.774	0.07	> 1	0.144	3.4	~1	0.0138	
N#Cc1ccccc1N1CCNCC1	0.0261	0.0255	> 1	0.214	> 1	> 1	5.7	4.3	0.0218	
CC(C)c1ccccc1N1CCNCC1		0.0125	0.19	0.168		0.111	5.9		0.00398	Ki [10]: 0.0234 µM; Ki (D(1A) dopamine receptor [11]): > 1 µM; Loss (Rattus norvegicus [12]): 0.1%
Fc1ccccc1N1CCNCC1	0.0579	0.043	> 1	0.373	> 1	> 1	5.1	1.6	0.0289	
CCCCOc1ccccc1N1CCNCC1	0.0193	0.0111	0.277	0.139	> 1	0.244	11.2	0.2	0.004	
CCc1ccccc1N1CCNCC1		0.0227	0.124	0.096	> 1	0.449	6.8		0.0082	Ki [10]: 0.0171 µM; Loss (Rattus norvegicus [12]): 2.5%
COc1ccccc1N1CCNCC1	0.029	0.0095	> 1	0.51	> 1		5.6	1.8	0.0173	
CC(C)Oc1ccccc1N1CCNCC1	0.019	0.0076	0.235	0.084	> 1	0.064	4.8	0.4	0.0069	
Cc1ccccc1N1CCNCC1		0.0274		0.108	> 1	> 1	> 20		0.0446	Ki [10]: 0.0624 µM; Ki [13]: 0.558 µM
Clc1ccccc1N1CCNCC1		0.0195	> 1					3.1	0.0117	Ki (D(2) dopamine receptor [14]): > 1 µM; ED50 (Rattus norvegicus [15]): 10.2 mg/kg; Ki (D(1A) dopamine receptor [16]): > 1 µM
CCCc1ccccc1N1CCNCC1		0.0194	0.232	0.117	> 1	0.379	> 15		0.0159	Ki [10]: 0.0349 µM
CCCCc1ccccc1N1CCNCC1		0.0191	0.204	0.0318	> 1	0.841	> 15		0.0084	Ki [10]: 0.0648 µM
CCCN(CCC)C1CCc2cccc(O)c2C1 (stereo unspecified) [8-OH-DPAT]							0.5			
CN1[C@@H]2CC[C@H]1C[C@@H](OC(=O)C(CO)c1ccccc1)C2 (stereo partly specified) [ATROPINE]							3			
Clc1cccc(N2CCNCC2)c1 [CHLOROPHENYLPIPERAZINE]	0.025	0.023	0.04	0.236	> 1	> 1	2.4	1.5	0.0044	
CN(C)CCCN1c2ccccc2Sc2ccc(Cl)cc21 [CHLORPROMAZINE]							1.8	0.2		
CN1CCN(C2=Nc3cc(Cl)ccc3Nc3ccccc32)CC1 [CLOZAPINE]								12.6		
COC(=O)[C@H]1[C@@H](OC(=O)c2ccccc2)C[C@@H]2CC[C@H]1N2C [COCAINE]							10			
CNCCCN1c2ccccc2CCc2ccccc21 [DESIPRAMINE]							20			
CN1C(=O)CN=C(c2ccccc2)c2cc(Cl)ccc21 [DIAZEPAM]							10			
O=C(CCCN1CCC(O)(c2ccc(Cl)cc2)CC1)c1ccc(F)cc1 [HALOPERIDOL]								1.7		
CCN(CC)C(=O)[C@@H]1C=C2c3cccc4[nH]cc(c34)C[C@H]2N(C)C1 [LYSERGIDE]							0.32			
Clc1cncc(N2CCNCC2)n1 [MK-212]		0.202	> 1	0.913	> 1	> 1	2.8	19	0.178	Ki [10]: 0.844 µM
c1ccc(C2(N3CCCCC3)CCCCC2)cc1 [PHENCYCLIDINE]							1			
c1ccc(N2CCNCC2)cc1 [PHENYLPIPERAZINE]	0.149	0.149	0.668	0.794	> 1	> 1	2.7	6	0.0633	
CSc1ccc2c(c1)N(CCC1CCCCN1C)c1ccccc1S2 (stereo unspecified) [THIORIDAZINE]							9.7	7.3		
CN1CCN(CCCN2c3ccccc3Sc3ccc(C(F)(F)F)cc32)CC1 [TRIFLUOPERAZINE]							0.52	1.2		
